Measured values from the array DNA melting data of Ke et al. (doi:10.1101/2024.01.08.574731).

Columns and labels:
[1] = folding enthalpy; higher = less favourable; fluorescence melt of hairpins on a sequencing array, two-state fit; conditions: sodium 0.088 M
How it was run: (§1)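 Cy3 fluorescence of library hairpins on a sequenced MiSeq flow cell, with annealed Cy3 and quencher oligos, was imaged in 50 mM Na-HEPES pH 8.0, 25 mM NaCl in 2.5 °C steps up to 60 °C. Signals were normalised to pre-quench Cy3 and to control variants. Melting temperature and folding enthalpy came from bootstrapped two-state fits, inverse-variance combined over four replicates. Fitted temperatures were raised by 9.35 °C to match UV melts.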

[2] = melting temperature; fluorescence melt of hairpins on a sequencing array, two-state fit, raised by 9.35 °C to match UV melts; conditions: sodium 0.088 M
How it was run: as §1

Sequence	folding enthalpy [1]	Tm [2]
GGACAGCGAAAGCTCTCC (((.(((....))).)))	-18.3 kcal/mol	38.4 °C
GGACAGGGAAACCTGCCC ((.((((....)))).))	-22.3 kcal/mol	48.2 °C
GGACATGAAAATGTCC ((((((....))))))	-34.7 kcal/mol	61.7 °C
GGACATGGAAACATGCCC ((.((((....)))).))	-23.4 kcal/mol	47.4 °C
GGACCACCGAAAGGTTCC (((..(((....))))))	-11.2 kcal/mol	29.6 °C
GGACCAGCGAAAGCTTCC (((..(((....))))))	-10.3 kcal/mol	25.2 °C
GGACCAGGAAACTGATCC (((.(((....))).)))	-34.2 kcal/mol	40.3 °C
GGACCCACGAAAGTGTCC (((..(((....))))))	-14.4 kcal/mol	36.4 °C
GGACCCCGAAAGGGATCC (((.(((....))).)))	-26.9 kcal/mol	55.3 °C
GGACCCGCGAAAGCGTCC (((..(((....))))))	-12.4 kcal/mol	36.7 °C
GGACCGCGAAAGCGATCC (((.(((....))).)))	-27.9 kcal/mol	59 °C
GGACCGGCGAAAGCCTCC (((..(((....))))))	-10.2 kcal/mol	27.5 °C
GGACCGGGAAACCAGTCC ((((.((....)).))))	-23.4 kcal/mol	47.3 °C
GGACCGGGAAACCGGTTC (.(((((....))))).)	-22.3 kcal/mol	59 °C
GGACCGGGAAACTGGTCC (((((.(....).)))))	-44.9 kcal/mol	58.2 °C
GGACCTCGAAAGAGTTCC (((.(((....))).)))	-27.2 kcal/mol	45 °C
GGACCTGGAAACAAGTCC ((((.((....)).))))	-23.5 kcal/mol	38.7 °C
GGACGACGAAAGTCTTCC (((.(((....))).)))	-27.1 kcal/mol	48.9 °C
GGACGAGAAATCGTCC ((((((....))))))	-47 kcal/mol	60.2 °C
GGACGCGAAAGCGAGTCC ((((((....)))..)))	-21 kcal/mol	55.4 °C
GGACGCGAAAGCGATTCC ((((((....)))..)))	-11 kcal/mol	36.5 °C
GGACGCGAAAGCGCATCC ((((((....)))..)))	-10.1 kcal/mol	34.5 °C
GGACGCGAAAGCGCCTCC ((((((....)))..)))	-11.6 kcal/mol	60.2 °C

Sequence	folding enthalpy [1]	Tm [2]
GGACGCGAAAGCGGGTCC ((((((....)))..)))	-14 kcal/mol	54.2 °C
GGACGTCGAAAGACATCC (((.(((....))).)))	-26.5 kcal/mol	47.3 °C
GGACGTCGAAAGACCTCC (((.(((....))).)))	-22.3 kcal/mol	41.2 °C
GGACTACCGAAAGGTTCC (((..(((....))))))	-11.2 kcal/mol	32.8 °C
GGACTCGAAAGAGACTCC ((((((....)))..)))	-11.6 kcal/mol	36 °C
GGACTCGAAAGAGATTCC ((((((....)))..)))	-11.3 kcal/mol	25.6 °C
GGACTCGAAAGAGCGTCC ((((((....)))..)))	-16 kcal/mol	32 °C
GGACTCGCGAAAGCGTCC (((..(((....))))))	-13.1 kcal/mol	39.1 °C
GGACTCGGAAACGAGTTC (.(((((....))))).)	-38.3 kcal/mol	53.6 °C
GGACTCGGAAACGGGTTC (.((.((....)).)).)	-25.7 kcal/mol	40.2 °C
GGACTGCCGAAAGGCTCC (((..(((....))))))	-10.2 kcal/mol	34.7 °C
GGACTGCGAAAGCATCC (((.(((....))))))	-13.5 kcal/mol	41.8 °C
GGACTGCGAAAGCATTCC (((.(((....))).)))	-29.8 kcal/mol	48.5 °C
GGACTGGGAAACCAATCC (((.(((....))).)))	-28 kcal/mol	36 °C
GGACTGGGAAACCAGCCC ((.((((....)))).))	-20.5 kcal/mol	50.4 °C
GGACTGTCGAAAGACTCC (((..(((....))))))	-5.54 kcal/mol	21.5 °C
GGACTTCGAAAGAAATCC (((.(((....))).)))	-26.6 kcal/mol	37.3 °C
GGACTTGGAAACAAATCC (((.(((....))).)))	-12.4 kcal/mol	35.3 °C
GGACTTGGAAACGAGTTC (.(((.(....).))).)	-21.5 kcal/mol	32.9 °C
GGAGAACCGAAAGGTTCC (((..(((....))))))	-9.16 kcal/mol	43.1 °C
GGAGAACGAAAGTTGTCC (((.(((....))).)))	-34.6 kcal/mol	51.5 °C
GGAGAAGAAATTCTCC ((((((....))))))	-27.7 kcal/mol	47.7 °C
GGAGAAGGAAACTTCCCC ((.((((....)))).))	-16.8 kcal/mol	35.2 °C

Sequence	folding enthalpy [1]	Tm [2]
GGAGAATCGAAAGATTCC (((..(((....))))))	-15.8 kcal/mol	38.1 °C
GGAGACCGAAAGGTTCC (((.(((....))))))	-22.5 kcal/mol	48 °C
GGAGACGAAAGTCATCC ((((((....))).)))	-17.3 kcal/mol	45.5 °C
GGAGACGAAAGTCGCTCC ((((((....)))..)))	-13 kcal/mol	42.4 °C
GGAGACGAAAGTCGGTCC ((((((....)))..)))	-12.3 kcal/mol	39.8 °C
GGAGAGAAATCTCC (((((....)))))	-18.4 kcal/mol	45.1 °C
GGAGATGGAAACATCTCC (((((((....)))))))	-38 kcal/mol	65 °C
GGAGCAGGAAACCACTCC ((((..(....)..))))	-11.5 kcal/mol	27.1 °C
GGAGCAGGAAACTACTCC ((((.((....)).))))	-27.4 kcal/mol	41.1 °C
GGAGCAGGAAACTGCCCC ((.((((....)))).))	-17.4 kcal/mol	49.7 °C
GGAGCCGAAAGGCATCC ((((((....))).)))	-14.2 kcal/mol	53.8 °C
GGAGCCGAAAGGCATTCC ((((((....)))..)))	-10.3 kcal/mol	33.1 °C
GGAGCCGAAAGGCGTCC ((((((....))).)))	-9.6 kcal/mol	53.4 °C
GGAGCCGAAAGGCTATCC ((((((....)))..)))	-8.64 kcal/mol	38.2 °C
GGAGCCGAAAGGCTCTCC ((((((....)))..)))	-7.29 kcal/mol	56.5 °C
GGAGCCGAAAGGCTGTCC ((((((....)))..)))	-8.93 kcal/mol	41 °C
GGAGCCGAAAGGCTTCC ((((((....))).)))	-14.6 kcal/mol	60.3 °C
GGAGCCGGAAACAGCTCC (((((.(....).)))))	-27.7 kcal/mol	51.3 °C
GGAGCCGGAAACGGCTTC (.(((((....))))).)	-15 kcal/mol	60.8 °C
GGAGCCGGAAACGGTTCC (((.(((....))).)))	-45.1 kcal/mol	58.5 °C
GGAGCCTCGAAAGAGTCC (((..(((....))))))	-9.23 kcal/mol	25.9 °C
GGAGCGCGAAAGCGTCC (((.(((....))))))	-13.9 kcal/mol	52.1 °C
GGAGCGGCGAAAGCCTCC (((..(((....))))))	-13.8 kcal/mol	39.5 °C

Sequence	folding enthalpy [1]	Tm [2]
GGAGCTGCGAAAGCATCC (((..(((....))))))	-9.48 kcal/mol	32.4 °C
GGAGCTGGAAACAGCCCC ((.((((....)))).))	-24.2 kcal/mol	54.3 °C
GGAGCTGGAAACAGTTCC (((.(((....))).)))	-37 kcal/mol	50 °C
GGAGGAGGAAACTTCTCC ((((.((....)).))))	-35.9 kcal/mol	45.2 °C
GGAGGCGAAAGCCAATCC ((((((....)))..)))	-10.4 kcal/mol	33.6 °C
GGAGGCGGAAACGCCTTC (.(((((....))))).)	-14.9 kcal/mol	57.5 °C
GGAGGCGGAAACGTCTCC ((((.((....)).))))	-49.2 kcal/mol	58.9 °C
GGAGGGCGAAAGCCATCC (((.(((....))).)))	-33.8 kcal/mol	66.3 °C
GGAGGGTCGAAAGACTCC (((..(((....))))))	-14.3 kcal/mol	39.5 °C
GGAGGTCGAAAGACGTCC (((.(((....))).)))	-37.7 kcal/mol	57.8 °C
GGAGGTGGAAACACCCCC ((.((((....)))).))	-18.7 kcal/mol	49.1 °C
GGAGGTGGAAACACCTCC (((((((....)))))))	-40.8 kcal/mol	68.6 °C
GGAGGTGGAAACGCCTCC (((((.(....).)))))	-50 kcal/mol	57.2 °C
GGAGGTGGAAACGCCTTC (.(((.(....).))).)	-26.2 kcal/mol	48.5 °C
GGAGTAGGAAACTGCTCC ((((.((....)).))))	-28.5 kcal/mol	51.4 °C
GGAGTCCGAAAGGAGTCC (((.(((....))).)))	-44.2 kcal/mol	63.3 °C
GGAGTCGGAAACGACTTC (.(((((....))))).)	-25.6 kcal/mol	55.5 °C
GGAGTCGGAAACGGCTTC (.((.((....)).)).)	-21.7 kcal/mol	44.3 °C
GGAGTCGGAAACGGTTCC (((..((....))..)))	-27.1 kcal/mol	34.6 °C
GGAGTGACGAAAGTCTCC (((..(((....))))))	-18 kcal/mol	38.8 °C
GGAGTGGCGAAAGCCTCC (((..(((....))))))	-15 kcal/mol	44 °C
GGAGTGGGAAACCACCCC ((.((((....)))).))	-21.5 kcal/mol	47.1 °C
